MsrA inh – bovine MsrA enzyme inhibitors, primary screen, biochemical, absorbance, HTS; 0.75% of 360,000 active; inhibition, % at 15.5 µM; purified bovine MsrA, absorbance read-out; in the data active = inhibition above about 4.5%;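 note: 0% = vehicle wells with enzyme and 100% = reference inhibitor wells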
bovine MsrA act – bovine MsrA enzyme activators, primary screen, biochemical, absorbance, HTS. Methionine sulfoxide reductase A (Bos taurus). purified bovine MsrA, absorbance read-out. activation, % at 10.6 µM. 0.3% of 360,000 active. AID 602163, 2012; in the data active = activation above about 7.5%;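 note: 0% = vehicle and 100% = reference activator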
MC4R barr agon – MC4R agonists recruiting beta-arrestin, primary screen, cell-based, luminescence, agonist arm of biased-ligand search; Melanocortin receptor 4 (Homo sapiens), P32245; U2OS MC4R beta-arrestin complementation; percent of melanotan II response, DMSO zero; activation, % at 8.9 µM; 0.98% of 360,000 active; AID 540308, 2011;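 active = activation above a per-plate cutoff, the mean activation of sample wells on that plate plus 3 SD, cut at about 8% in these data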
Target sequence (P32245 whole entry, looked up): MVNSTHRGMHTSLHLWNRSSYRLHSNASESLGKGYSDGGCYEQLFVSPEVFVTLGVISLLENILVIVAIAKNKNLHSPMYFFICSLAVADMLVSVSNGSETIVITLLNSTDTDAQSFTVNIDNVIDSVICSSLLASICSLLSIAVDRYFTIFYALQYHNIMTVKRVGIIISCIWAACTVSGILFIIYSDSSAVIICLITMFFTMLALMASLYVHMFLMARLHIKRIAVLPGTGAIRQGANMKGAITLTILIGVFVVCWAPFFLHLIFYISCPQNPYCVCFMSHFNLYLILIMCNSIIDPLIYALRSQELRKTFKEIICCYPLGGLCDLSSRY
MC4R antagonist – MC4R antagonists of cAMP signaling, primary screen, cell-based, TR-FRET, antagonist arm of biased-ligand search | MC4R-expressing cells, MTII-stimulated cAMP, LANCE TR-FRET | inhibition, % at 6.5 µM | 0.48% of 360,000 active | AID 540295, 2011;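 active = inhibition above its plate's cutoff, the mean of tested wells on that plate plus 3 SD, cut at about 29% in these data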;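 note: 0% = Melanotan II alone and 100% = Melanotan II plus saturating MCL0020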
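Test system: U2OS cells stably expressing human melanocortin 4 receptor (MC4R); also added: Melanotan II challenge; compound: 6.5 µM single dose; timing: 30-min compound preincubation, 1-h Melanotan II challenge, 1-h detection, room temperature; signal: Eu-cAMP/anti-cAMP TR-FRET, emission 671 nm; repeats: one well per compound, no replicates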
MsrA act confirm – bovine MsrA activators, retest, confirmation, biochemical, absorbance, HTS. shares compounds with bovine MsrA act. purified bovine MsrA, absorbance read-out. activation, % at 10.6 µM. 12% of 1,000 active. AID 602270, 2012; in the data active = activation above about 4%;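 note: enzyme coupled to thioredoxin and thioredoxin reductase with NADPH; 0% = vehicle wells and 100% = reference activator wells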
Numbers without * were called inactive; . = not tested or not shown. The list is not random: actives were taken first. Their share in the collection is about 2.3%.

SMILES	MsrA inh	bovine MsrA act	MC4R barr agon	MC4R antagonist	MsrA act confirm
O=S(=O)(c1ccc(F)cc1)N1CCC(c2nc3ccccc3[nH]2)CC1	2.0	-0.4	-0.5	6.2	.
COc1cc(CC2COC(=O)C2Cc2ccc(O)c(OC)c2)ccc1O (stereo unspecified)	-1.8	.	.	.	.
N#CCCN(C(=O)COC(=O)CNC(=O)c1ccc(-c2ccccc2)cc1)c1ccc(F)cc1	-0.7	-4.0	-4.5	14.0	.
COc1ccc(CCNCC(O)COc2ccc(Cl)cc2)cc1OC (stereo unspecified)	-0.3	-2.2	-2.2	-1.9	.
CC1=C(C(=O)Nc2cc(C)ccc2C)C(c2cccs2)NC(=S)N1 (stereo unspecified)	0.9	8.2*	-1.4	1.1	-0.8
CCn1c(C)nc2cc(C(=O)N/N=C/c3ccccc3)ccc21	0.5	-3.7	-1.5	-3.5	.
O=Nc1c(O)c2ccccc2c2ccccc12	-0.1	20.4*	3.6	1.4	13.3*
O=C1CC(=O)N(CCNc2ncc(C(F)(F)F)cc2Cl)C(=O)N1	0.0	-11.2	0.8	-6.0	.
c1cc2c(cc1-c1[nH]ncc1CN1C[C@H]3CC[C@H]1C3)OCO2	0.5	12.2*	0.4	2.8	-2.1
COc1ccc(S(=O)(=O)NC(CC(=O)NCCc2ccc(OC)c(OC)c2)C(C)C)cc1 (stereo unspecified)	-0.5	13.3*	-2.2	0.0	0.0
CC(=O)Nc1cc(-c2cccc(C(=O)N(C)C)c2)cn2c(-c3ccccc3)cnc12	2.2	-0.8	1.3	14.5	.
COc1ccccc1CNC(=O)C(CCSC)NC(=O)C1CCC(C)CC1 (stereo unspecified)	0.5	9.0*	-1.8	4.7	0.9
Clc1ccccc1OCc1nc(-c2ccncc2)no1	0.9	-0.6	1.4	19.3	.
S=C(NCc1ccccn1)Nc1ccccc1Cl	0.6	-2.3	0.4	11.6	.
Cc1ccc(CCCOC(=O)C[N+]2(C)CCOCC2)cc1	0.0	-4.2	-1.4	4.0	.
Cc1sc2ncnc(SCC(=O)Nc3nc(-c4ccc(F)c(F)c4)cs3)c2c1C	1.1	-7.1	-2.7	-0.3	.
Cc1ccc(-c2ccc(/C=N/n3cnnc3)o2)cc1	4.1	-2.1	-0.9	-8.8	.
CN1CCN(c2ccc3c(c2)C2CC3CCN2C(=O)OCc2ccccc2)CC1 (stereo unspecified)	0.6	-4.7	-0.3	-0.3	.
CC1CC(C)CN(CCCNC(=O)CCNC(=O)Cn2ccc3ccccc3c2=O)C1 (stereo unspecified)	-0.2	7.7*	-1.8	12.3	-0.5
CC(=O)Nc1ccc2sn(-c3ccccc3)c(=O)c2c1	0.7	9.8*	-3.5	3.1	5.7*
CN1/C(=C\C(=S)Nc2ccccc2)C(C)(C)c2ccccc21	0.4	9.0*	-1.7	11.9	-4.3
Cc1[nH]c(-c2ccc(F)cc2)cc1C(=O)N1CCN(c2ccc(Cl)cc2)CC1	-0.8	8.3*	6.9	18.5	-0.6
Cc1cccc2cc3cccc(C)c3nc12	-0.3	8.9*	0.6	-0.9	0.3
Cc1ccc(-c2csc3n[nH]c(=S)n23)cc1	-0.8	12.4*	-2.1	3.8	1.6
S=C(NCc1ccccc1)N1CCc2ccccc2C1	-0.1	9.5*	-0.3	7.5	-1.5
SMILES	MsrA inh	bovine MsrA act	MC4R barr agon	MC4R antagonist	MsrA act confirm
Cc1csc(N(C(=O)c2cccc(S(=O)(=O)N3CCCC3)c2)c2ccccc2)n1	0.2	14.7*	-2.4	7.2	-2.6
CCc1cc2c(=O)n(CCC(C)C)c(=S)[nH]c2s1	0.8	15.4*	-2.6	4.4	-1.4
COc1ccccc1/C=N/NC(=O)c1ccc2c(c1)OCO2	2.0	4.6	0.8	-7.2	.
O=C(CSc1nc2ccccc2c(=O)n1-c1ccc(F)cc1F)Nc1ccc2c(c1)CCC2	-0.5	-4.8	-2.1	8.5	.
S=c1[nH]cnc2sc(-c3ccccc3)cc12	1.8	8.2*	-2.1	20.6	0.3
Cc1ccc(NC(=O)CN(C)C(=O)Cc2ccc(Cl)c(Cl)c2)cc1	0.6	-0.8	-0.6	4.6	.
COCCCNC(=O)CC[C@H]1O[C@@H](n2cnc3c(NC(=O)c4ccccc4)ncnc32)[C@H](O)[C@@H]1O	-0.6	-2.0	.	.	.
CCc1ccccc1NC(=O)Cn1cccc1C1=NC(c2ccccc2)CO1 (stereo unspecified)	0.0	-3.6	3.8	3.9	.
S=c1nc(-c2ccccc2Cl)[nH][nH]1	0.3	8.1*	0.1	4.5	1.1
N#Cc1ccc2sn(-c3ccccc3)c(=O)c2c1	1.1	12.3*	-4.6	2.3	8.9*
CCOC(=O)C1=CN(Cc2cccc(F)c2)S(=O)(=O)N(CC)C1CCc1ccccc1 (stereo unspecified)	-0.4	8.6*	-2.5	1.6	0.5
CCc1cccc(CC)c1NC(=O)/C(C#N)=C/c1ccccc1C(F)(F)F	0.1	11.1*	0.3	15.8	-0.7
Nc1ccc2c(c1)C(=O)C(=O)c1ccccc1-2	1.0	39.7*	-0.6	-44.4	29.4*
Cc1ccc(S(=O)(=O)N2CCN(C(=O)COC(=O)COc3ccccc3)CC2)cc1	0.3	9.9*	0.9	5.8	-3.7
CCCNC(=O)c1cccc(Cn2nc(C)c(Br)c2C)c1	0.9	-2.3	-1.1	8.7	.
CN(N)c1nc(-c2ccccc2)nnc1C(F)(F)F	0.1	-10.0	-2.8	-0.8	.
CC(C)CCN1CC(C(=O)NC(C)C)CC1=O (stereo unspecified)	-1.6	10.9*	-0.6	3.6	1.3
CCn1c(-c2ccc(C)cc2)n[nH]c1=S	-0.2	-4.1	-1.8	-4.4	.
COc1cccc(-c2cc3nc(NCCN4CCCC4)n(C)c(=O)c3s2)c1	1.8	12.5*	-0.5	0.3	0.5
Cc1onc(-c2ccccc2)c1C(=O)N/N=C/c1ccc([N+](=O)[O-])c(O)c1	1.4	-2.6	-1.8	5.9	.
COc1ccc(/C=N/NC(=O)CCn2c3ccccc3c3ccccc32)cc1O	-0.1	-1.9	0.2	-9.4	.
N#CCCN(Cc1cccnc1)C(=O)Nc1ccc(Cl)c(Cl)c1	1.4	9.1*	-1.3	15.2	-2.2
CC1(C(=O)NS(=O)(=O)c2ccccc2)CCN1C(=O)Cc1cc(F)ccc1F (stereo unspecified)	0.8	-2.2	-2.1	0.5	.
COc1ccc(/C=C/C(=O)c2ccccn2)cc1	2.4	0.3	-3.3	5.5	.
CC1(C)Cc2c(sc(NC(=O)COc3ccc(Cl)cc3)c2C(N)=O)C(C)(C)N1	-0.6	12.2*	-0.5	-6.2	-1.2
O=C(O)C(Cc1c[nH]c2ccccc12)NS(=O)(=O)c1ccc(F)cc1 (stereo unspecified)	0.8	-1.0	-0.9	6.2	.
COc1ccccc1C(=O)Nc1ccccn1	0.7	12.4*	0.2	2.1	-1.2
